Compound activity (PubChem)
Most compounds without a hit are left out; they make up all but 2% or so of the library.
CTSL1 counter = counter-screen for PFM18AAP inhibitors: inhibitors of F. hepatica cathepsin L1. recombinant F. hepatica cathepsin L1, Z-Leu-Arg-MCA fluorescence. inhibition, % at 5.96 µM. 300,000 tested, 0.49% active. AID 1906;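 active = inhibition above the mean of all tested compounds plus 3 SD, set per screening campaign, cut at about 17% in these data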;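 note: 0% = plate median of test compound wells and 100% = 1 µM Z-Phe-Ala-diazomethylketone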
UCH37 DUB inh = blocks the human deubiquitinase UCH37 | purified proteasome/UCH37, Ub-AMC cleavage fluorescence | Q9Y5K5 | 330,000 tested, 0.33% active | inhibition, % (test concentration not listed);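 active = mean inhibition over replicate wells above about 20%, limit read from the data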;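 note: 0% = compound-free wells with enzyme and 100% = wells lacking proteasome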
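system = Proteasome-associated human UCH37 deubiquitinase | amount = 0.15 nM proteasome as dispensed | medium = pH 7.4 Tris-HCl (50 mM) with ovalbumin, ATP-MgCl2, DTT | incubation = 30 min preincubation with enzyme, 25 min cleavage at room temperature | detection = AMC fluorescence 355/460 nm | read-out basis = percent inhibition | controls = no-proteasome and no-compound wells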
PP5 inh = blocks human protein phosphatase 5 activity; P53041; purified PP5c, OMFP substrate fluorescence; inhibition, % at 6.7 µM; 320,000 tested, 0.18% active; AID 1987;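 active = inhibition above the campaign's mean inhibition across all tested compounds plus 3 SD, cut at about 9.5% in these data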;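 note: 0% = DMSO only and 100% = 100 µM cantharidin control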
PAD4 inh = blocks human protein arginine deiminase 4; 330,000 tested, 0.41% active; inhibition, % at 6.36 µM; recombinant PAD4, RCA probe fluorescence polarization; Q9UM07;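 active = percent inhibition above a cutoff equal to the mean of all tested compounds plus 3 SD, cut at about 15% in these data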;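 note: 0% = PAD4 with RCA probe and DMSO and 100% = probe without PAD4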
Target sequence (Q9UM07 whole entry, looked up): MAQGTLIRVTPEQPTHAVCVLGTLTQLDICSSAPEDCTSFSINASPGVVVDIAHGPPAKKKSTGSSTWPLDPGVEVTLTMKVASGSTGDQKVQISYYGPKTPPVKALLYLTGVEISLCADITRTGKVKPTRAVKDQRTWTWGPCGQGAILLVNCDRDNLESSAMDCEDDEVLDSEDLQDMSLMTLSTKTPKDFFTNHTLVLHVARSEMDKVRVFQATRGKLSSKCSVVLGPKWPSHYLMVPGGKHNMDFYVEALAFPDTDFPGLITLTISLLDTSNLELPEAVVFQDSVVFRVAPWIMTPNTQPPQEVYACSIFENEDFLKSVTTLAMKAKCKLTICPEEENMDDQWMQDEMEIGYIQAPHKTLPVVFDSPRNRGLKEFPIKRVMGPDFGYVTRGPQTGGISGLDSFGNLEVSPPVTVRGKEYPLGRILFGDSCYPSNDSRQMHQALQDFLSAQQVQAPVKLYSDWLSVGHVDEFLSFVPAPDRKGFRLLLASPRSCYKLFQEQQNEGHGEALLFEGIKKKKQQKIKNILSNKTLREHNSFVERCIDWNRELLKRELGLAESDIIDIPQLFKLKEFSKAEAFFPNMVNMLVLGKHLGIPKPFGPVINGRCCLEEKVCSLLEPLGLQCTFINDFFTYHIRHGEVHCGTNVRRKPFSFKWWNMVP
GSTO1 counter = blocks human GSTO1 in RBBP9 counter-screen; recombinant GSTO1, activity-based probe fluorescence polarization; inhibition, % at 5.96 µM; 300,000 tested, 1.1% active; AID 1974;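 active = inhibition above the campaign mean inhibition plus 3 SD, cut at about 35% in these data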;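 note: 0% = GSTO1-1 with DMSO and 100% = wells lacking GSTO1-1 enzyme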
Apaf-1 inh = blocks human Apaf-1 apoptosome activity; O14727; reconstituted apoptosome caspase-3 activity, DEVD-Rh110 fluorescence; inhibition, % at 20 µM; 330,000 tested, 0.71% active; AID 489030; active = inhibition of at least 40% at 20 µM;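 note: plate controls were DMSO wells for no effect and DEVD-CHO caspase inhibitor wells for full effect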
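Assay system – apoptosome proteins · Medium – Hepes buffer, pH 7.5 · Also added – cytochrome c with DEVD-Rh110 · Timing – 30 min compound preincubation, 50 min activation, room temperature · Detection – Rh110 fluorescence, excitation 480 nm, emission 540 nm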
* marks the source's active call; other numbers are inactive results; i = inactive; nt = not tested or not shown.

SMILES	CTSL1 counter	UCH37 DUB inh	PP5 inh	PAD4 inh	GSTO1 counter	Apaf-1 inh
O=C(Cn1cc(C=NNC(=O)c2cccc(C(F)(F)F)c2)c2ccccc21)Nc1ccc(F)cc1	nt	-52.2	nt	nt	nt	nt
COc1ccccc1C=NN1CCN(c2ccc(Cl)cc2)CC1	nt	5.8	nt	nt	nt	nt
CC(C)C[C@H](NC(=O)c1nc[nH]c1C(=O)NCCCCCNC(=O)OC(C)(C)C)C(=O)OC(C)(C)C	-0.9	6.4	9.9*	4.2	13.2	39.3
COc1ccc(C=NNc2ncc(C(F)(F)F)cc2Cl)c(OC)c1OC	nt	0.5	nt	nt	nt	nt
CC(=NNC(=O)c1ccc(Cl)cc1)c1ccc(N2CCOCC2)cc1	nt	-36.9	nt	nt	nt	nt
O=C(NN=C(c1ccccc1)c1ccncc1)c1ccc2c(c1)OCO2	nt	4.9	nt	nt	nt	nt
CSCC[C@H](NC(=O)OC(C)(C)C)c1nnc(SCC(=O)Nc2ccc(C)cc2C)o1	68.4*	4.5	4.8	1.9	-2.1	-1.6
CCc1c(C)nc(SCC(=O)NNC(=O)Cc2ccc(OC)cc2)[nH]c1=O	17.6*	4.0	0.3	-2.1	12.1	-14.4
N#Cc1ccc(C(CC(=O)O)N2Cc3ccccc3C2=O)cc1 (configuration not stated)	0.0	5.1	1.4	-0.8	6.8	0.1
COc1cc(C=NNC(=S)Nc2cccnc2)cc(OC)c1O	nt	4.6	nt	nt	nt	nt
CNc1nc2cc([N+](=O)[O-])c([N+](=O)[O-])cc2nc1NC	-2.0	41.3*	-0.2	4.5	-2.0	nt
Cc1ccc(C(C[N+](=O)[O-])c2c(-c3ccccc3O)[nH][nH]c2=O)cc1 (configuration not stated)	4.0	-19.4	0.4	-6.1	35.5*	31.7
CN(C)C(=O)c1ccc2c(c1[N+](=O)[O-])C(=O)c1ccccc1C2=O	1.7	6.7	0.7	-2.3	36.0*	10.2
CCOC(=O)Cc1nnc(NC(=O)CSc2ccc(C)cc2)s1	0.1	3.6	2.0	-4.9	4.3	5.9
COc1ccc(C=NNC(=O)c2c(C)nnn2-c2nonc2N)cc1OC	nt	-22.8	nt	nt	nt	nt
O=C1CCC(C(=O)OCC(=O)N2N=C3/C(=C/c4ccccc4)CCCC3C2c2ccccc2)N1 (configuration not stated)	8.8	-5.9	1.8	-0.1	-24.6	43.5*
N#Cc1sc2nc(C3CC3)cc(-c3ccccc3)c2c1N	-5.7	-92.6	2.4	7.0	-2.8	29.6
COc1ccc(C=NNC(=O)c2ccoc2C)cc1COc1c(C)cccc1C	nt	6.0	nt	nt	nt	nt
Cc1csc(NC(=O)C2CCCN(S(=O)(=O)c3ccc(Br)s3)C2)n1 (configuration not stated)	0.4	4.8	2.2	-2.9	46.4*	24.1
O=C(Nc1c(Cl)cc(Cl)cc1C(=O)NCCN1CCOCC1)c1ccc(Cl)cc1Cl	2.3	-2.6	-1.1	1.5	-13.5	-5.1
COc1ccc(C=NNS(=O)(=O)c2ccccc2)cc1OS(=O)(=O)c1ccc(C)cc1	nt	7.2	nt	nt	nt	nt
O=C(CC1S/C(=N/N=C/C=C/c2ccccc2)NC1=O)Nc1ccc(C(=O)O)cc1 (configuration not stated)	0.1	20.4*	1.3	2.1	-10.9	10.6
NC(=S)N/N=C\c1c(OCc2ccccc2Cl)ccc2ccccc12	29.6*	nt	1.6	-1.1	11.3	25.5
CCCNS(=O)(=O)c1ccc(CCC(=O)NCc2ccco2)cc1	-2.6	1.7	0.4	0.1	-1.7	1.3
CCOC(=O)C(=NNc1ccc(C)cc1)S(=O)(=O)c1ccc(Cl)cc1	nt	6.9	nt	nt	nt	nt
SMILES	CTSL1 counter	UCH37 DUB inh	PP5 inh	PAD4 inh	GSTO1 counter	Apaf-1 inh
O=C(Cn1nnc2ccccc21)NN=Cc1ccco1	nt	7.3	nt	nt	nt	nt
C=CCOC(=O)C1=C[C@@H](c2ccc(C(F)(F)F)cc2)C[C@@H](OCCCCO)O1	9.1	21.4*	2.4	-1.3	0.6	19.5
COc1cccc(C=NNC(=O)c2c(-c3ccccc3)noc2C)c1O	nt	2.9	nt	nt	nt	nt
Cc1nn(-c2ccccc2)c(N2CCCC2)c1/C=N/NC(=S)Nc1ccc(F)cc1	2.3	nt	0.0	-2.5	5.4	12.6
O=C(O)c1cc(N2N=C(C(F)(F)F)/C(=C/C=C/c3ccco3)C2=O)ccc1Cl	nt	21.3*	nt	nt	nt	nt
CCN(CC)C(=O)c1[nH]cnc1C(=O)N[C@@H](C)C(=O)OC(C)(C)C	4.1	31.8*	1.3	-3.4	3.7	8.2
CCCCS(=O)(=O)/C=C\C=C/S(=O)(=O)CCCC	64.1*	0.6	3.6	-0.5	9.8	-15.8
CCOC(=O)Cc1nnc(NC(=O)CSc2nnc3c4ccccc4n(C)c3n2)s1	0.4	6.7	2.2	-2.2	35.2*	3.5
O=C(Cn1cnc2ccccc21)NN=C/C(Br)=C/c1ccccc1	nt	-1.0	nt	nt	nt	nt
Cc1ccc(Oc2ccc(OCC(=O)NC(CC(C)C)C(=O)O)cc2)cc1 (configuration not stated)	5.0	-1.9	-0.7	-2.2	38.3*	-3.8
O=c1cc(C(F)(F)F)nc(-n2[nH]c3c(c2=O)CCCC3)[nH]1	-2.9	-1.4	-0.3	-6.4	39.6*	-2.2
Cc1cccc(C=NNC(=O)c2cc(-c3cccnc3)nc3ccccc23)c1	nt	2.4	nt	nt	nt	nt
CCOc1ccccc1C=NN1CCN(Cc2ccccc2)CC1	nt	2.4	nt	nt	nt	nt
O=c1c(=Cc2ccc(O)cc2)sc2n1CCCN=2	nt	-0.3	nt	nt	nt	nt
O=C(O)c1cc(N=Nc2c(O)ccc3ccccc23)cc(C(=O)O)c1	nt	26.4*	nt	nt	nt	nt
O=C(NNc1ccc(Cl)cc1)c1c(F)cccc1Cl	-3.8	5.7	1.8	-1.6	0.4	-2.4
Cc1ccc(CNC(=O)CSc2nc(C)cc(C)c2C#N)cc1	17.0*	4.7	2.5	0.0	7.1	15.1
Cc1ccc(N2C(=O)c3ccccc3C2C(=O)c2cc(C)ccc2O)cc1 (configuration not stated)	-0.9	-0.1	2.4	5.0	35.0*	9.9
CC(/C=C/C=C/c1ccccc1)=N\NC(=O)c1cccnc1	21.8*	nt	1.9	-1.7	8.2	6.6
CCOC(=O)NN=C(C)c1ccccc1OC(F)F	nt	1.8	nt	nt	nt	nt
CCC(=O)OC1(C)C(=O)C2=COC(c3ccc(OC)cc3)=CC2=C(Br)C1=O (configuration not stated)	0.1	9.6	4.2	-9.9	32.8	22.1
COc1ccc(S(=O)(=O)Nc2ccc(Oc3ccsc3C(=O)O)cc2)cc1	0.6	0.2	-0.1	-0.5	35.2*	-0.6
O=C(O)c1ccc2c(c1)S(=O)(=O)c1ccccc1C2=O	nt	3.3	nt	nt	nt	1.7
COc1cc(C(c2oc(CO)cc(=O)c2O)c2oc(CO)cc(=O)c2O)cc(OC)c1OC	51.0*	3.0	2.5	2.7	3.4	6.1
COc1cc(OC)c2c(-c3ccccc3)cc(=O)oc2c1C(CCN1CCCC1)c1ccc2c(c1)OCO2 (configuration not stated)	-0.7	1.9	1.9	1.5	5.5	49.0*
CCCOc1ccc2ccccc2c1C=Nn1cnnc1	nt	6.9	nt	nt	nt	nt
Cc1ccc(N(CC2CO2)S(=O)(=O)c2ccc(C)cc2)cc1 (configuration not stated)	-3.2	4.1	-0.1	1.0	73.9*	-3.3
CC(C)C[C@H](NC(=O)N1CC(=O)Nc2ccccc21)C(=O)N[C@@H](Cc1c[nH]c2ccccc12)C(=O)O	21.7*	3.0	-1.2	-4.1	11.2	-6.8
O=C(NN=Cc1ccco1)c1cc(Br)ccc1OCc1ccccc1	nt	3.1	nt	nt	nt	nt
COc1cc(C(=O)Nc2cc(C)ccc2C)ccc1OCc1c(C)noc1C	nt	2.2	nt	-6.6	nt	4.7
